From ChEMBL document CHEMBL3272290, “Contragestational agents. 1. Steroidal O-aryloximes” (J Med Chem, 1977) come the findings set out here.

Structures are written as SMILES.

The test system of the first test is Rattus norvegicus. The test is described as follows: Antifertility activity in Wistar rat assessed as inhibition of preimplantive gestation by measuring resorptions at 40 mg/kg, po administered in days 9 to 12 of pregnancy measured on day 21. It counts as functional. Also on record: scale not given: the % may be the effect or the level left. In short, it runs like this: (§1)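 Groups of five pregnant female Wistar-derived rats dosed orally on days 9–12 of pregnancy, in sesame oil at 0.5 mL per 200 g body weight. Read-out was the percentage of resorptions.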
For the compound `C[C@]12CC/C(=N\Oc3ccc([N+](=O)[O-])cc3[N+](=O)[O-])C[C@@H]1CC[C@@H]1[C@@H]2CC[C@]2(C)[C@@H](O)CC[C@@H]12`, the Activity amounted to 8.2%. As to `CC(=O)O[C@H]1CC[C@H]2[C@@H]3CC[C@H]4C/C(=N/Sc5ccc([N+](=O)[O-])cc5)CC[C@]4(C)[C@H]3CC[C@]12C`, the Activity amounted to 7.5%. On the same count and under the same terms, the figure for `C[C@]12CC/C(=N\Oc3ccc([N+](=O)[O-])cc3)C[C@@H]1CC[C@@H]1[C@@H]2CC[C@@]2(C)[C@H]1CCC21SCCS1` is 4%; for `C[C@]12CC/C(=N\Oc3ccc([N+](=O)[O-])cc3)C[C@@H]1CC[C@@H]1[C@@H]2CC[C@]2(C)[C@@H](N)CC[C@@H]12` it is 2%; for `C#C[C@]1(O)CC[C@H]2[C@@H]3CCC4=C/C(=N/Oc5ccc([N+](=O)[O-])cc5)CC[C@@H]4[C@H]3CC[C@@]21C` it is 25%. With `C[C@]12CC/C(=N\Oc3ccc([N+](=O)[O-])cc3)C[C@@H]1CC[C@@H]1[C@@H]2CC[C@]2(C)[C@@H](O[N+](=O)[O-])CC[C@@H]12`, the Activity is 30.8%. Consider `Cc1cc([N+](=O)[O-])ccc1O/N=C1\CC[C@@]2(C)[C@@H](CC[C@@H]3[C@@H]2CC[C@]2(C)[C@@H](O)CC[C@@H]32)C1`, for which the Activity came out at 5.7%. Same read-out and setting: the figure for `C[C@]12CC/C(=N\Oc3ccc(C(F)(F)F)cc3)C[C@@H]1CC[C@@H]1[C@@H]2CC[C@]2(C)[C@@H](O)CC[C@@H]12` is 4.8%; for `CC(=O)[C@H]1CC[C@H]2[C@@H]3CC[C@H]4C/C(=N/Oc5ccc([N+](=O)[O-])cc5)CC[C@]4(C)[C@H]3CC[C@]12C` it is 4%; for `C[C@]12CC[C@H]3[C@@H](CCC4=C/C(=N/Oc5ccccn5)CC[C@@]43C)[C@@H]1CC[C@@H]2O` it is 75.9%.

Consider `C[C@]12CC[C@H]3[C@@H](CCC4=C/C(=N/Oc5ccccc5[N+](=O)[O-])CC[C@@H]43)[C@@H]1CC[C@@H]2O`, for which the Activity is reported as 11.9%. Same read-out and setting: in the case of `CC(=O)O[C@H]1CC[C@H]2[C@@H]3CC[C@H]4C/C(=N/Nc5ccc([N+](=O)[O-])cc5)CC[C@]4(C)[C@H]3CC[C@]12C` it was 7.7%. On the same count and under the same terms, in the case of `C[C@]12CC/C(=N\Oc3ccc([N+](=O)[O-])cc3[N+](=O)[O-])C[C@H]1CC[C@@H]1[C@@H]2CC[C@]2(C)[C@@H](O)CC[C@@H]12` it was 5.4%; in that of `C[C@]12CC/C(=N\Oc3ccccn3)C[C@@H]1CC[C@@H]1[C@@H]2CC[C@]2(C)[C@@H](O)CC[C@@H]12`, 0%. For the compound `C[C@]12CC/C(=N\Oc3ccc([N+](=O)[O-])cc3Cl)C[C@@H]1CC[C@@H]1[C@@H]2CC[C@]2(C)[C@@H](O)CC[C@@H]12`, the Activity amounted to 5.8%.

As for `CC(=O)O[C@H]1CC[C@H]2[C@@H]3CCC4C/C(=N/Oc5ccc([N+](=O)[O-])cc5)C=C[C@]4(C)[C@H]3CC[C@]12C` (stereo partly drawn), the Activity is 2%. Same read-out and setting: the figure for `C[C@]12CC[C@H]3[C@@H](CCC4=C/C(=N/Oc5ccc(C(F)(F)F)cc5)CC[C@@]43C)[C@@H]1CC[C@@H]2O` is 11.8%. On the same count and under the same terms, in the case of `CC(=O)O[C@H]1CC[C@H]2[C@@H]3CC[C@H]4CC(=O)CC[C@]4(C)[C@H]3CC[C@]12C` it was 5%; in that of `C[C@]12CC/C(=N\Oc3ccc([N+](=O)[O-])cc3)C[C@@H]1CC[C@@H]1[C@@H]2CC[C@@]2(C)[C@H]1CC[C@]2(C)O`, 14.7%; in that of `C[C@]12CC/C(=N\Oc3ccc(C#N)cc3)C[C@@H]1CC[C@@H]1[C@@H]2CC[C@]2(C)[C@@H](O)CC[C@@H]12`, 12.9%. Take `C[C@]12CC/C(=N\OCc3ccc(Br)c(O)c3)C[C@@H]1CC[C@@H]1[C@@H]2CC[C@]2(C)[C@@H](O)CC[C@@H]12`: the Activity is recorded as 8.8%.

`CC(=O)O[C@H]1CC[C@H]2[C@@H]3CC[C@H]4C/C(=N/Oc5ccc([N+](=O)[O-])cc5)C[C@H](C)[C@]4(C)[C@H]3CC[C@]12C`: the Activity is reported as 5.8%. As for `CC(=O)O[C@H]1CC[C@H]2[C@@H]3CC[C@H]4C/C(=N/Oc5ccccc5[N+](=O)[O-])CC[C@]4(C)[C@H]3CC[C@]12C`, the Activity is on record as 4%.

Take `Cc1cc(O/N=C2\CC[C@@]3(C)[C@@H](CC[C@@H]4[C@@H]3CC[C@]3(C)[C@@H](O)CC[C@@H]43)C2)ccc1[N+](=O)[O-]`: the Activity came out at 13.1%. Turning to `C[C@]12CC[C@H]3[C@@H](CC[C@H]4C/C(=N/Oc5ccc([N+](=O)[O-])cc5[N+](=O)[O-])CC[C@@H]43)[C@@H]1CC[C@@H]2O`, the Activity is 16.4%. As to `C[C@@]12CCC[C@H]1[C@@H]1CC[C@H]3C/C(=N/Oc4ccc([N+](=O)[O-])cc4)CC[C@]3(C)[C@H]1CC2`, the Activity came to 0%.

Regarding `C[C@]12CC[C@H]3[C@@H](CCC4=C/C(=N/Oc5ccccc5)CC[C@@H]43)[C@@H]1CC[C@@H]2O`, the Activity worked out at 100%.

As to `C[C@]12CC/C(=N\Oc3ccc([N+](=O)[O-])cn3)C[C@@H]1CC[C@@H]1[C@@H]2CC[C@]2(C)[C@@H](O)CC[C@@H]12`, the Activity is given as 6%. The same measure, in the same setting: the figure for `C[C@]12CC/C(=N\Oc3ccccc3)C[C@H]1CC[C@@H]1[C@@H]2CC[C@]2(C)[C@@H](O)CC[C@@H]12` is 11.9%; for `C#C[C@]1(O)CC[C@H]2[C@@H]3CC[C@H]4C/C(=N/Oc5ccc([N+](=O)[O-])cc5)CC[C@]4(C)[C@H]3CC[C@@]21C` it is 76.9%; for `C[C@]12CC/C(=N\Oc3ccccc3)C[C@@H]1CC[C@@H]1[C@@H]2CC[C@]2(C)[C@@H](O)CC[C@@H]12` it is 1.9%.

Take `C[C@]1(O)CC[C@H]2[C@@H]3CC[C@H]4C/C(=N/Oc5ccc([N+](=O)[O-])cc5[N+](=O)[O-])CC[C@@H]4[C@H]3CC[C@@]21C`: the Activity came to 9.5%. Still for that read-out and setting: in the case of `C[C@]12CC/C(=N\OCc3ccccc3)C[C@@H]1CC[C@@H]1[C@@H]2CC[C@]2(C)[C@@H](O)CC[C@@H]12` it was 13.3%; in that of `C[C@]12CC[C@H]3[C@@H](CCC4=C/C(=N/Oc5ccc([N+](=O)[O-])cc5)CC[C@@]43C)[C@@H]1CC[C@@H]2O`, 93.8%; in that of `C[C@]12CC[C@H]3[C@@H](CC[C@H]4C/C(=N/Oc5ccc([N+](=O)[O-])cc5)CC[C@@H]43)[C@@H]1CC[C@@H]2O`, 9.8%. With `C[C@]12CC/C(=N\Oc3ccc([N+](=O)[O-])cc3)C[C@H]1CC[C@@H]1[C@@H]2CC[C@]2(C)[C@@H](O)CC[C@@H]12`, the Activity was found to be 10.9%.

A further test relates to Rattus norvegicus. The test is described as follows: Antifertility activity in Wistar rat assessed as inhibition of preimplantive gestation by measuring resorptions at 2.5 mg/kg, po administered in days 9 to 12 of pregnancy measured on day 21. It counts as functional. Also on record: scale not given: the % may be the effect or the level left. In a few lines: as §1
On to `CC(=O)O[C@H]1CC[C@H]2[C@@H]3CC[C@H]4C/C(=N/Oc5ccc([N+](=O)[O-])cc5)[C@H](Br)C[C@]4(C)[C@H]3CC[C@]12C`, for which the Activity was 100%. For the compound `CC12CC[C@H]3[C@@H](CC[C@H]4C/C(=N/Oc5ccc([N+](=O)[O-])cc5)[C@H](Cl)C[C@@]43C)[C@@H]1CCC2=O` (single isomer, unassigned), the Activity is on record as 100%. Same read-out and setting: in the case of `C[C@]12C[C@@H](Br)/C(=N\Oc3ccc([N+](=O)[O-])cc3)C[C@@H]1CC[C@@H]1[C@@H]2CC[C@]2(C)[C@@H](O)CC[C@@H]12` it was 100%. Same read-out and setting: the figure for `C[C@]12CC/C(=N\Oc3ccc([N+](=O)[O-])cc3)C[C@@H]1CC[C@@H]1[C@@H]2CC[C@]2(C)[C@@H](O)CC[C@@H]12` is 100%; for `C[C@]12C[C@@H](Br)/C(=N\Oc3ccc([N+](=O)[O-])cc3)C[C@@H]1CC[C@@H]1[C@@H]2CC[C@]2(C)C(=O)CC[C@@H]12` it is 100%.

A further test deals with Rattus norvegicus. The experiment in a line: Antifertility activity in Wistar rat assessed as inhibition of preimplantive gestation by measuring resorptions at 5 mg/kg, po administered in days 9 to 12 of pregnancy measured on day 21. Format: functional. Further details: scale not given: the % may be the effect or the level left. In short, it runs like this: as §1
Regarding `C[C@]12CC/C(=N\Oc3ccc([N+](=O)[O-])cc3)C[C@@H]1CC[C@@H]1[C@@H]2CC[C@]2(C)C(=O)CC[C@@H]12`, the Activity is recorded as 100%.

In another test the test system is Rattus norvegicus. The experiment in a line: Antifertility activity in Wistar rat assessed as inhibition of preimplantive gestation by measuring resorptions at 20 mg/kg, po administered in days 9 to 12 of pregnancy measured on day 21. Also on record: scale not given: the % may be the effect or the level left. It counts as functional. In short, it runs like this:
as §1
In the case of `C[C@]12CC[C@H]3[C@@H](CCC4=C/C(=N/Oc5ccc([N+](=O)[O-])cc5)C=C[C@@]43C)[C@@H]1CC[C@@H]2O`, the Activity is recorded as 6%. On the same count and under the same terms, in the case of `C[C@]12CC/C(=N\Oc3ccc([N+](=O)[O-])cc3[N+](=O)[O-])C=C1CC[C@@H]1[C@@H]2CC[C@@]2(C)[C@H]1CC[C@]2(C)O` it was 2.2%; in that of `C[C@]12CC[C@H]3[C@@H](CCC4=C/C(=N/Oc5ccc([N+](=O)[O-])cc5[N+](=O)[O-])CC[C@@H]43)[C@@H]1CC[C@@H]2O`, 100%. The same measure, in the same setting: in the case of `C[C@]12CC[C@H]3[C@@H](CCC4=C/C(=N/Oc5ccccn5)CC[C@@H]43)[C@@H]1CC[C@@H]2O` it was 100%.

For `C[C@]12CC[C@H]3[C@@H](CCC4=C/C(=N/Oc5ccc([N+](=O)[O-])cc5)CC[C@@H]43)[C@@H]1CC[C@@H]2O`, the Activity came to 63.9%. Still for that read-out and setting: in the case of `C[C@]12CC[C@H]3[C@@H](CCC4=C/C(=N/Oc5ccc([N+](=O)[O-])cc5[N+](=O)[O-])C=C[C@@]43C)[C@@H]1CC[C@@H]2O` it was 92.6%.
